According to ChEMBL document CHEMBL1125678, “Quinazolineacetic acids and related analogues as aldose reductase inhibitors” (J Med Chem, 1991):
One block for each compound: values may come before it.

Assays:
[1] = test system: Rattus norvegicus; experiment: In vivo inhibition of galactitol accumulation in the diaphragm of rats fed 20% galactose for 4 day at 101 mg/kg/day dose; type: functional
Method in brief: (§1)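 Male Sprague-Dawley rats (50–70 g) in groups of six were fed chow with 20% (w/w) galactose. Controls received 20% glucose instead. Test compound was mixed into the diet, and dose was calculated from actual food intake. Rats were killed by decapitation after 4 days. Result is % lowering of tissue galactitol versus galactose-fed controls, as the mean of six animals, compared by Dunnett's multiple comparison.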

[2] = molecular target: Aldo-keto reductase family 1 member B1 (Bos taurus) (UniProt P16116); experiment: In vitro inhibition of aldose reductase in partially purified bovine lens preparation at a concentration of 4*10e -8M.
Method in brief: (§2)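 Enzyme from bovine lens, partially purified by the cited method with the final chromatographic step omitted. DL-Glyceraldehyde was the substrate. Test compounds were run in duplicate at 1×10⁻⁵, 1×10⁻⁶, 1×10⁻⁷ or 4×10⁻⁸ M. Values are % inhibition of enzymatic activity.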

[3] = molecular target: Aldo-keto reductase family 1 member B1 (Bos taurus) (UniProt P16116); experiment: In vitro inhibition of aldose reductase in partially purified bovine lens preparation at a concentration of 10e -7M.; method in brief: as §2
[4] = test system: Rattus norvegicus; experiment: (§3) In vivo inhibition of galactitol accumulation in the sciatic nerve of rats fed 20% galactose for 4 day at 95 mg/kg/day dose; NS= No Significant inhibition of polyol accumulation; type: functional, organism-based
[5] = molecular target: Aldo-keto reductase family 1 member B1 (Bos taurus) (UniProt P16116); experiment: in vitro inhibition of aldose reductase in partially purified bovine lens preparation at a concentration of 10e -6M.
[6] = test system: Rattus norvegicus; experiment: as §3; type: functional, organism-based; remark: listed apart in the source
[7] = molecular target: Aldo-keto reductase family 1 member B1 (Bos taurus) (UniProt P16116); experiment: In vitro inhibition of Aldose reductase in partially purified bovine lens preparation at a concentration of 10e -7M.; method in brief: as §2
[8] = test system: Rattus norvegicus; experiment: In vivo inhibition of galactitol accumulation in the diaphragm of rats fed 20% galactose for 4 day at 96 mg/kg/day dose; type: functional; method in brief: as §1
[9] = molecular target: Aldo-keto reductase family 1 member B1 (Bos taurus) (UniProt P16116); experiment: In vitro inhibition of Aldose reductase in partially purified bovine lens preparation at a concentration of 4*10e -8M.; method in brief: as §2
[10] = test system: Rattus norvegicus; experiment: In vivo inhibition of galactitol accumulation in the sciatic nerve of rats fed 20% galactose for 4 day at 96 mg/kg/day dose; type: functional
[11] = test system: Rattus norvegicus; experiment: In vivo inhibition of galactitol accumulation in the sciatic nerve of rats fed 20% galactose for 4 day at 100 mg/kg/day dose; type: functional; method in brief: as §1
[12] = test system: Rattus norvegicus; experiment: In vivo inhibition of galactitol accumulation in the diaphragm of rats fed 20% galactose for 4 day at 100 mg/kg/day dose; type: functional; method in brief: as §1
[13] = test system: Rattus norvegicus; experiment: In vivo inhibition of galactitol accumulation in the sciatic nerve of rats fed 20% galactose for 4 day at 95 mg/kg/day dose; type: functional
[14] = test system: Rattus norvegicus; experiment: In vivo inhibition of galactitol accumulation in the diaphragm of rats fed 20% galactose for 4 day at 95 mg/kg/day dose; type: functional; method in brief: as §1
[15] = test system: Rattus norvegicus; experiment: In vivo inhibition of galactitol accumulation in the sciatic nerve of rats fed 20% galactose for 4 day at 96 mg/kg/day dose; NS = No Significant inhibition of polyol accumulation; type: functional, organism-based
[16] = molecular target: Aldo-keto reductase family 1 member B1 (Bos taurus) (UniProt P16116); experiment: in vitro inhibition of Aldose reductase in partially purified bovine lens preparation at a concentration of 10e-6 M.
[17] = test system: Rattus norvegicus; experiment: In vivo inhibition of galactitol accumulation in the sciatic nerve of rats fed 20% galactose for 4 day at 99 mg/kg/day dose; NS = No Significant inhibition of polyol accumulation; type: functional, organism-based
[18] = test system: Rattus norvegicus; experiment: In vivo inhibition of galactitol accumulation in the diaphragm of rats fed 20% galactose for 4 day at 99 mg/kg/day dose; NS = No Significant inhibition of polyol accumulation; type: functional, organism-based; method in brief: as §1
[19] = test system: Rattus norvegicus; experiment: In vivo inhibition of galactitol accumulation in the sciatic nerve of rats fed 20% galactose for 4 day at 101 mg/kg/day dose; NS = No Significant inhibition of polyol accumulation; type: functional, organism-based; method in brief: as §1
[20] = molecular target: Aldo-keto reductase family 1 member B1 (Bos taurus) (UniProt P16116); experiment: In vitro inhibition of aldose reductase in partially purified bovine lens preparation at a concentration of 10e -5M.; conditions: in the assay text read “10e -6M” for “10e -5M”; method in brief: as §2
[21] = molecular target: Aldo-keto reductase family 1 member B1 (Bos taurus) (UniProt P16116); experiment: In vitro inhibition of aldose reductase in partially purified bovine lens preparation at a concentration of 10e -6M.; type: functional; method in brief: as §2
[22] = test system: Rattus norvegicus; experiment: In vivo inhibition of galactitol accumulation in the diaphragm of rats fed 20% galactose for 4 day at 58 mg/kg/day dose; NS = No Significant inhibition of polyol accumulation; type: functional, organism-based; method in brief: as §1
[23] = test system: Rattus norvegicus; experiment: In vivo inhibition of galactitol accumulation in the sciatic nerve of rats fed 20% galactose for 4 day at 58 mg/kg/day dose; NS = No Significant inhibition of polyol accumulation; type: functional, organism-based; method in brief: as §1
[24] = test system: Rattus norvegicus; experiment: In vivo inhibition of galactitol accumulation in the sciatic nerve of rats fed 20% galactose for 4 day at 77 mg/kg/day dose; NS = No Significant inhibition of polyol accumulation; type: functional, organism-based; method in brief: as §1
[25] = test system: Rattus norvegicus; experiment: In vivo inhibition of galactitol accumulation in the diaphragm of rats fed 20% galactose for 4 day at 77 mg/kg/day dose; NS = No Significant inhibition of polyol accumulation; type: functional, organism-based; method in brief: as §1
[26] = molecular target: Aldo-keto reductase family 1 member B1 (Bos taurus) (UniProt P16116); experiment: In vitro inhibition of aldose reductase in partially purified bovine lens preparation at a concentration of 10e-6 M.; method in brief: as §2
[27] = test system: Rattus norvegicus; experiment: In vivo inhibition of galactitol accumulation in the diaphragm of rats fed 20% galactose for 4 day at 101 mg/kg/day dose; NS = No Significant inhibition of polyol accumulation; type: functional, organism-based; method in brief: as §1

inhibition [2]: 54%
inhibition [3]: 87%
Structure (SMILES): O=C(O)CN1CN(Cc2ccc(Cl)c(Cl)c2)C(=O)c2cc(Cl)ccc21
Lowering [1]: 29%
Lowering [4]: Not significant

inhibition [5]: 31%
Structure (SMILES): C=CCn1c(=O)n(CC(=O)O)c(=O)c2cc(Br)ccc21
Lowering [6]: Not significant
Lowering [4]: Not significant

inhibition [7]: 83%
inhibition [9]: 71%
Structure (SMILES): O=C(O)Cn1c(=O)c2cc(Br)ccc2n(Cc2ccc(Br)cc2F)c1=O
Lowering [8]: 76%
Lowering [10]: 60%

inhibition [2]: 39%
inhibition [3]: 59%
Structure (SMILES): O=C(O)Cn1c(=O)c2cc(Br)ccc2n(Cc2ccc(Br)cc2)c1=O
Lowering [11]: 24%
Lowering [12]: 36%

inhibition [2]: 11%
inhibition [3]: 31%
Structure (SMILES): COc1ccc(Cn2c(=O)n(CC(=O)O)c(=O)c3cc(Br)ccc32)cc1
Lowering [6]: Not significant
Lowering [4]: Not significant

inhibition [2]: 55%
inhibition [3]: 76%
Structure (SMILES): O=C(O)Cn1c(=O)c2ccc(Cl)cc2n(Cc2ccc(Br)cc2F)c1=O
Lowering [13]: 42%
Lowering [14]: 74%

inhibition [16]: 40%
Structure (SMILES): O=C(O)Cn1c(=O)c2ccccc2n1Cc1ccc(Br)cc1F
Lowering [8]: 24%
Lowering [15]: Not significant

inhibition [2]: 63%
inhibition [3]: 89%
Structure (SMILES): O=C(O)Cn1c(=O)n(Cc2ccc(Cl)c(Cl)c2)c(=O)c2c3c(sc21)CCCC3
Lowering [17]: Not significant
Lowering [18]: Not significant

inhibition [7]: 60%
inhibition [9]: 36%
Structure (SMILES): O=C(O)Cn1c2ccc([N+](=O)[O-])cc2c(=O)n1Cc1ccc(Br)cc1F
Lowering [1]: 22%
Lowering [19]: Not significant

inhibition [20]: 60%
Structure (SMILES): Cn1c(=O)n(CC(=O)O)c(=O)c2cc(Cl)ccc21

inhibition [5]: 46%
Structure (SMILES): O=C(O)Cn1c(=O)c2cc(Br)ccc2n(C(=O)c2ccccc2)c1=O
Lowering [6]: Not significant
Lowering [4]: Not significant

inhibition [2]: 33%
inhibition [3]: 70%
Structure (SMILES): O=C(O)Cn1c(=O)c2c(Cl)cccc2n(Cc2ccc(Br)cc2F)c1=O
Lowering [4]: Not significant
Lowering [14]: 46%

inhibition [2]: 8%
inhibition [3]: 21%
Structure (SMILES): O=C(O)CN1C(=O)c2cc(Cl)ccc2N(Cc2ccc(Br)cc2F)[S+]1[O-] (stereo not given)
Lowering [6]: Not significant
Lowering [4]: Not significant

inhibition [21]: 68%
inhibition [2]: 16%
inhibition [3]: 22%
Structure (SMILES): Cc1c(-c2ccccc2)n(Cc2ccc(Cl)c(Cl)c2)c(=O)n(CC(=O)O)c1=O
Lowering [22]: Not significant
Lowering [23]: Not significant

inhibition [20]: 64%
Structure (SMILES): O=C(O)Cn1c(=O)[nH]c2ccc(Br)cc2c1=O

inhibition [16]: 32%
Structure (SMILES): O=C(O)Cn1cnc2ccc(Br)cc2c1=O
Lowering [24]: Not significant
Lowering [25]: Not significant

inhibition [20]: 45%
Structure (SMILES): O=C(O)Cn1c(=O)c2ccccc2n(-c2ccccc2)c1=O

inhibition [26]: 57%
inhibition [3]: 13%
Structure (SMILES): CCc1nc2ccc(Br)cc2c(=O)n1CC(=O)O
Lowering [19]: Not significant
Lowering [27]: Not significant
